# Data from ChEMBL document CHEMBL1177854, “Synthesis of bile acid derivatives and in vitro cytotoxic activity with pro-apoptotic process on multiple myeloma (KMS-11), glioblastoma multiforme (GBM), and colonic carcinoma (HCT-116) human cell lines” (Eur J Med Chem, 2010).
# Activity calls are given as the source filed them. No cut-off for these calls is given here.
# Key:
# [1] = Cytotoxicity against human KMS11 cells after 24 hrs by neutral red uptake assay; type: functional, cell-based; conditions: KMS-11, 24 h
# Summary of the method: (§1)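 GBM-12 (brain tumour line), KMS-11 myeloma or HCT-116 colon carcinoma cells exposed to compound for 24 h; viability read by neutral red uptake. IC50 taken from dose-response curves; mean of three experiments ± standard error.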
# GBM [2] = test: Cytotoxicity against human GBM cells after 24 hrs by neutral red uptake assay; type: functional, cell-based; summary of the method: as §1
# HCT-116 [3] = test: Cytotoxicity against human HCT116 cells after 24 hrs by neutral red uptake assay; type: functional, cell-based; conditions: HCT-116, 24 h; summary of the method: as §1
# [4] = Lipophilicity, log P of the compound; type: physicochemical; conditions: octanol/water
# Summary of the method: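 Log P calculated in silico with the ALogP program; not measured experimentally.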
# KMS-11 [5] = test: Induction of apoptosis in human KMS11 cells assessed as dead cells at 20 uM after 24 hrs using annexin V stain by FACSCalibur flow cytometry; type: functional
# Summary of the method: (§2)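 Cells were exposed to compound for 24 h alongside untreated control cultures. They were then labelled with FITC-conjugated annexin V to mark early apoptosis. The percentage of apoptotic cells was read by flow cytometry.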
# GBM [6] = test: Induction of apoptosis in human GBM cells assessed as dead cells at 20 uM after 24 hrs using annexin V stain by FACSCalibur flow cytometry; type: functional
# HCT-116 [7] = test: Induction of apoptosis in human HCT116 cells assessed as dead cells at 20 uM after 24 hrs using annexin V stain by FACSCalibur flow cytometry; type: functional; summary of the method: as §2
# KMS-11 [8] = test: Induction of apoptosis in human KMS11 cells assessed as apoptotic nuclei at 10 uM after 24 hrs by microscopy relative to control; type: functional
# KMS-11 [9] = test: Induction of apoptosis in human KMS11 cells assessed as apoptotic nuclei at 20 uM after 24 hrs by microscopy relative to control; type: functional
# KMS-11 [10] = test: Induction of apoptosis in human KMS11 cells assessed as apoptotic nuclei at 40 uM after 24 hrs by microscopy relative to control; type: functional
# KMS-11 [11] = test: Induction of apoptosis in human KMS11 cells assessed as DNA fragmentation after 48 hrs; type: functional, cell-based
# Summary of the method: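 KMS-11 cultures treated for 48 h; culture supernatants run on agarose gel electrophoresis against a 100 bp DNA ladder to detect DNA fragmentation.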
logP ([4]; read-out: logP),SMILES,IC50 [1],IC50 (GBM [2]),IC50 (HCT-116 [3]),Activity (KMS-11 [5]),Activity (GBM [6]),Activity (HCT-116 [7]),Activity (KMS-11 [8]),Activity (KMS-11 [9]),Activity (KMS-11 [10]),Activity (KMS-11 [11]),logP [4]
5.81,C[C@H](CCC(=O)N1CCN(C/C=C/c2ccccc2)CC1)[C@H]1CC[C@H]2[C@@H]3[C@H](O)C[C@@H]4C[C@H](O)CC[C@]4(C)[C@H]3CC[C@]12C,8.5 µM,16.5 µM,18.5 µM,,,,,,,,
3.26,C[C@H](CCC(=O)NN1CCN(C)CC1)[C@H]1CC[C@H]2[C@@H]3[C@@H](O)C[C@@H]4C[C@H](O)CC[C@]4(C)[C@H]3CC[C@]12C,> 50 µM,> 50 µM,> 50 µM,,,,,,,,
2.16,C[C@H](CCC(=O)NN1CCN(C)CC1)[C@H]1CC[C@H]2[C@@H]3[C@H](O)C[C@@H]4C[C@H](O)CC[C@]4(C)[C@H]3C[C@H](O)[C@]12C,> 50 µM,> 50 µM,> 50 µM,,,,,,,,
4.71,C[C@H](CCC(=O)N1CCN(C/C=C/c2ccccc2)CC1)[C@H]1CC[C@H]2[C@@H]3[C@H](O)C[C@@H]4C[C@H](O)CC[C@]4(C)[C@H]3C[C@H](O)[C@]12C,> 50 µM,> 50 µM,> 50 µM,,,,,,,,
,C[C@H](CCC(=O)O)[C@H]1CC[C@H]2[C@@H]3[C@H](O)C[C@@H]4C[C@H](O)CC[C@]4(C)[C@H]3C[C@H](O)[C@]12C [CHOLIC ACID],> 50 µM,> 50 µM,> 50 µM,,,,,,,,2.912
,C[C@H](CCC(=O)O)[C@H]1CC[C@H]2[C@@H]3[C@@H](O)C[C@@H]4C[C@H](O)CC[C@]4(C)[C@H]3CC[C@]12C [URSODIOL],> 50 µM,> 50 µM,> 50 µM,,,,,,,,4.014
,C[C@H](CCC(=O)O)[C@H]1CC[C@H]2[C@@H]3[C@H](O)C[C@@H]4C[C@H](O)CC[C@]4(C)[C@H]3CC[C@]12C [CHENODIOL],> 50 µM,> 50 µM,> 50 µM,,,,,,,,4.014
3.26,C[C@H](CCC(=O)NN1CCN(C)CC1)[C@H]1CC[C@H]2[C@@H]3[C@H](O)C[C@@H]4C[C@H](O)CC[C@]4(C)[C@H]3CC[C@]12C,≥ 50 µM,≥ 50 µM,> 50 µM,,,,,,,,

SMILES,logP ([4]; read-out: logP),IC50 [1],IC50 (GBM [2]),IC50 (HCT-116 [3]),Activity (KMS-11 [5]),Activity (GBM [6]),Activity (HCT-116 [7]),Activity (KMS-11 [8]),Activity (KMS-11 [9]),Activity (KMS-11 [10]),Activity (KMS-11 [11]),logP [4]
C[C@H](CCC(=O)N1CCN(C/C=C/c2ccccc2)CC1)[C@H]1CC[C@H]2[C@@H]3[C@@H](O)C[C@@H]4C[C@H](O)CC[C@]4(C)[C@H]3CC[C@]12C,5.81,28.1 µM,24.7 µM,31.4 µM,96%,78%,45%,84%,59%,35%,Active,
